Assay results reported in ChEMBL document CHEMBL1138356, “Design and synthesis of human immunodeficiency virus entry inhibitors: sulfonamide as an isostere for the alpha-ketoamide group” (J Med Chem, 2007).

Experiments:
[1] = system: Human immunodeficiency virus 1; assay: Antiviral activity against HIV1 pseudovirus in U87 cells expressing CD4 and CCR5 after 72 hrs by M33 pseudotyped assay; type: functional, organism-based, U-87MG ATCC; conditions: Human immunodeficiency virus 1, U-87 MG
Method in brief: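 M33 pseudotyped viral attachment assay giving IC50 values. Specificity for HIV was judged by counter-screening against AMLV-pseudotyped virus at concentrations above 100× the M33 IC50.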

[2] = Cytotoxicity against human U87 cells expressing CD4 and CXCR4; type: cell-based, U-87MG ATCC
[3] = system: Human immunodeficiency virus; assay: Antiviral activity against HIV 584.000220 by viral replication assay; type: functional, organism-based; conditions: Human immunodeficiency virus 1
[4] = system: Human immunodeficiency virus; assay: Antiviral activity against HIV 584.000063P1B by viral replication assay; type: functional, organism-based; conditions: Human immunodeficiency virus 1
[5] = system: Human immunodeficiency virus; assay: Antiviral activity against HIV 208.000923 by viral replication assay; type: functional, organism-based; conditions: Human immunodeficiency virus 1
[6] = system: Human immunodeficiency virus; assay: Antiviral activity against HIV 589.000049 by viral replication assay; type: functional, organism-based; conditions: Human immunodeficiency virus 1
[7] = system: Human immunodeficiency virus; assay: Antiviral activity against HIV 589.000821 by viral replication assay; type: functional, organism-based; conditions: Human immunodeficiency virus 1
[8] = system: Human immunodeficiency virus; assay: Antiviral activity against HIV 589.000033 by viral replication assay; type: functional, organism-based; conditions: Human immunodeficiency virus 1
[9] = system: Human immunodeficiency virus; assay: Antiviral activity against HIV 584.000030 by viral replication assay; type: functional, organism-based; conditions: Human immunodeficiency virus 1
[10] = system: Human immunodeficiency virus; assay: Antiviral activity against HIV 584.000039 by viral replication assay; type: functional, organism-based; conditions: Human immunodeficiency virus 1
[11] = system: Human immunodeficiency virus; assay: Antiviral activity against HIV 584.000058 by viral replication assay; type: functional, organism-based; conditions: Human immunodeficiency virus 1
[12] = system: Human immunodeficiency virus; assay: Antiviral activity against HIV 584.000088 by viral replication assay; type: functional, organism-based; conditions: Human immunodeficiency virus 1
[13] = system: Human immunodeficiency virus; assay: Antiviral activity against HIV 584.000241 by viral replication assay; type: functional, organism-based; conditions: Human immunodeficiency virus 1
[14] = system: Human immunodeficiency virus; assay: Antiviral activity against HIV 584.000016 by viral replication assay; conditions: Human immunodeficiency virus 1

IC50 [1] [nM]	IC50 [3] [nM]	IC50 [4] [nM]	IC50 [5] [nM]	IC50 [6] [nM]	IC50 [7] [nM]	IC50 [8] [nM]	IC50 [9] [nM]	IC50 [10] [nM]	IC50 [11] [nM]	IC50 [12] [nM]	IC50 [13] [nM]	IC50 [14] [nM]	Compound	CC50 [2] [nM]
8	4	37	1400	6	2800	28	31	400	58	14	118	40	COc1ccnc2[nH]cc(C(=O)C(=O)N3CCN(C(=O)c4ccccc4)C[C@H]3C)c12	> 40000
54	2	460	465	46	330	492	267	1800	1400	116	8	513	CC1CN(C(=O)c2ccccc2)CCN1S(=O)(=O)c1c[nH]c2c(-n3ccnn3)nccc12 (racemic)	> 40000
